Measured values: ChEMBL document CHEMBL3739391, “Development of a potent and selective cell penetrant Legumain inhibitor” (Bioorg Med Chem Lett, 2015)
Active and inactive are the calls of the source. The calls are words filed in the database; no cut-off is given here.

Key:
Legumain = target: T1, Legumain (Homo sapiens, UniProt Q99538); experiment: Inhibition of recombinant human legumain using Z-Ala-Ala-Asn-MCA substrate measured every 2 mins for 60 mins by microplate reader analysis
T1 sequence (Q99538 whole entry): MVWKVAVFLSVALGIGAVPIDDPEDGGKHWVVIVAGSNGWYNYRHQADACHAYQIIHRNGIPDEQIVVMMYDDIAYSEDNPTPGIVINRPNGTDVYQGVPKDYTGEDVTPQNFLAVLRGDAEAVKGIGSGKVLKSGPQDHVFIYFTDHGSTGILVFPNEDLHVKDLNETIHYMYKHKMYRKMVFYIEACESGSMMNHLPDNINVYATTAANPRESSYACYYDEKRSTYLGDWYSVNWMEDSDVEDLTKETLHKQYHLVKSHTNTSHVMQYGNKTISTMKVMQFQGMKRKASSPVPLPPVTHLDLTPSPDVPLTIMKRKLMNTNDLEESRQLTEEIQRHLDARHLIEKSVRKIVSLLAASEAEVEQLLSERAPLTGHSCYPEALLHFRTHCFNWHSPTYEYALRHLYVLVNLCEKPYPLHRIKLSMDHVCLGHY

Legumain (Homo sapiens) [1] = target: T2, Legumain (Homo sapiens) (UniProt Q99538); experiment: Inhibition of legumain in human MCF7 cells using Z-Ala-Ala-Asn-MCA substrate at 30 uM incubated for 24 hrs by microplate reader analysis; assay type: cell-based
T2 sequence (whole entry): T1 sequence (Q99538 whole entry)
Method in brief: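 MCF7 cells incubated with compound at 37 °C for 24 h. Media then removed, cells washed with assay buffer and lysed. Intracellular legumain activity read in the lysate with fluorogenic substrate. Run in triplicate.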

[2] = Cytotoxicity against human DU145 cells assessed as cell viability at 30 uM incubated for 96 hrs by MTT assay; assay type: functional; details: DU-145, 96 h, read-out: Activity
Method in brief: (§1)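 MTT viability read-out after 96 h exposure. Compared with DMSO vehicle control. n = 6.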

T47D = experiment: Cytotoxicity against human T47D cells assessed as cell viability at 30 uM incubated for 96 hrs by MTT assay; assay type: functional; details: read-out: Activity; method in brief: as §1
Cathepsin B = Cathepsin B (Homo sapiens, UniProt P07858); experiment: Inhibition of recombinant cathepsin B (unknown origin) using Z-Leu-Arg-AMC fluorogenic substrate
Caspase-8 = Caspase-8 (Homo sapiens, UniProt Q14790); experiment: Inhibition of recombinant caspase 8 (unknown origin) using IETD-AFC fluorogenic substrate
Caspase-8, sequence (Q14790 217-374 limits assumed): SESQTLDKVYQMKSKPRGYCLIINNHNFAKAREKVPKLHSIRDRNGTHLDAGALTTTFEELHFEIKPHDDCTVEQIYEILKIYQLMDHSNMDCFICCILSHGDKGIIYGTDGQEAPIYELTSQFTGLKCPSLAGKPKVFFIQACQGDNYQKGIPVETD
Caspase-8, sequence (Q14790 385-479 limits assumed): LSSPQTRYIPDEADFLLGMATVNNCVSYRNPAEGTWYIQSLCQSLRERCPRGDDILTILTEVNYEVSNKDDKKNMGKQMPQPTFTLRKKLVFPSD

Caspase-3 = target: T3, Caspase-3 (Homo sapiens, UniProt P42574); experiment: Inhibition of recombinant caspase 3 (unknown origin) using DEVD-AFC fluorogenic substrate
T3 sequence (P42574 whole entry): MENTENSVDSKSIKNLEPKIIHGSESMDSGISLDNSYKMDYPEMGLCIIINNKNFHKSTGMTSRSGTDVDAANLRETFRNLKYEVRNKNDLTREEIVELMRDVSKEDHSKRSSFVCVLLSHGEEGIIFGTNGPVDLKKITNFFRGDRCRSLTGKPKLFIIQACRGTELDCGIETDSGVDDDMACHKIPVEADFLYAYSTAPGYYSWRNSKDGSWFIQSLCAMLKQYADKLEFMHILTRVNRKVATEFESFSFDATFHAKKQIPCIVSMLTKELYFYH

[3] = target: T4, Ubiquitin carboxyl-terminal hydrolase 17 (Homo sapiens, UniProt Q6R6M4); experiment: Inhibition of USP17 in human HEK293T cells using fluorogenic substrate ub-rhodamine110 preincubated for 30 mins followed by substrate addition measured every 4 mins for 1 hr by microplate reader analysis; assay type: cell-based, HEK-293T
T4 sequence (Q6R6M4 whole entry): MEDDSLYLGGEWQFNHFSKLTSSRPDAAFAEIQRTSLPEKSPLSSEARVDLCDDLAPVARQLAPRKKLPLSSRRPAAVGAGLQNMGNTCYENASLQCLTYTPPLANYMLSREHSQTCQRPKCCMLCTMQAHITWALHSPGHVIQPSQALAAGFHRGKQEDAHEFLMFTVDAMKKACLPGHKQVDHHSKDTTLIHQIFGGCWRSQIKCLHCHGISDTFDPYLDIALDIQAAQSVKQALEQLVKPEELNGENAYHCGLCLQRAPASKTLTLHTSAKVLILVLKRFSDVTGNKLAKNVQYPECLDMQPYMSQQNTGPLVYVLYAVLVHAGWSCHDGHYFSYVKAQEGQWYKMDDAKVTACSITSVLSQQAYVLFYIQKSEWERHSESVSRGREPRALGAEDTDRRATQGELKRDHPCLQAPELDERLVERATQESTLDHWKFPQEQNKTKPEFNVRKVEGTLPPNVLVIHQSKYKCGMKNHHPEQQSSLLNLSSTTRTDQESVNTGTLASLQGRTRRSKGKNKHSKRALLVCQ

Legumain (Homo sapiens) [4] = target: T2, Legumain (Homo sapiens); experiment: Inhibition of legumain in human MCF7 cells using Z-Ala-Ala-Asn-MCA substrate at 30 uM incubated for 48 hrs by microplate reader analysis; assay type: cell-based
[5] = Cytotoxicity against human PC3 cells assessed as cell viability at 30 uM incubated for 96 hrs by MTT assay; assay type: functional; details: PC-3, 96 h, read-out: Activity; method in brief: as §1
MCF7 [6] = experiment: Cytotoxicity against human MCF7 cells assessed as cell death at 30 uM incubated for 96 hrs by MTT assay; assay type: functional; details: MCF7, 96 h
Method in brief: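 MCF7 breast cancer cells were exposed to compound for 96 h, with DMSO vehicle as the control. Viability was read by MTT assay, n = 6.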

[7] = Cytotoxicity against human MCF10A cells assessed as cell death at 150 uM incubated for 96 hrs by MTT assay; assay type: functional; details: MCF-10A
[8] = Antimetastatic activity in human PC3 cells assessed as inhibition of colony formation efficiency at 2.5 uM after 2 weeks by soft agar anchorage-independent growth assay; assay type: functional; details: PC-3, 336 h
Method in brief: (§2)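 Soft agar anchorage-independent colony formation in MCF7 and PC3 cells over 2 weeks. Compound and media refreshed every 4 days. Colonies quantified relative to DMSO vehicle-treated cells. n = 5.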

Cathepsin S = Cathepsin S (Homo sapiens, UniProt P25774); experiment: Inhibition of recombinant cathepsin S (unknown origin) using ZVVR-AMC fluorogenic substrate
Cathepsin S, sequence (P25774 whole entry): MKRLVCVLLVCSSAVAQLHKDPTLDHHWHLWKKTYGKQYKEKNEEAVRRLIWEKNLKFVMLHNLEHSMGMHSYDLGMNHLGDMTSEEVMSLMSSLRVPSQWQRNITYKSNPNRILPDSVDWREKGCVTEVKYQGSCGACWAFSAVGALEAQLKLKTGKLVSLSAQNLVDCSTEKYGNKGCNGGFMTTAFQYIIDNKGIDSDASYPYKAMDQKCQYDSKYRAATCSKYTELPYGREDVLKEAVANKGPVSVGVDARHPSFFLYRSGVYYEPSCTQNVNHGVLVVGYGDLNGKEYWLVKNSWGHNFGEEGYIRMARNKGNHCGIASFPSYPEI

MCF7 [9] = experiment: Antimetastatic activity in human MCF7 cells assessed as inhibition of colony formation efficiency at 5 uM after 2 weeks by soft agar anchorage-independent growth assay; assay type: functional; details: MCF7, 336 h; method in brief: as §2

| SMILES | IC50 (Legumain) | inhibition (Legumain (Homo sapiens) [1]) | also measured |
| --- | --- | --- | --- |
| N#C[C@H](CC(N)=O)NC(=O)[C@@H]1CCCN1S(=O)(=O)c1ccc(F)cc1 | 269 nM | 0% | – |
| N#C[C@H](CC(N)=O)NC(=O)[C@@H]1CCCN1S(=O)(=O)c1ccc(Br)cc1 | 282 nM | 0% | – |
| CC(C)(C)c1ccc(-c2ccc(S(=O)(=O)N3CCC[C@H]3C(=O)N[C@H](C#N)CC(N)=O)cc2)cc1 | 71 nM | 90% | viability at 30 µM [2]: > 50%; viability at 30 µM (T47D): > 50%; IC50 (Cathepsin B): > 50000 nM; IC50 (Caspase-8): > 50000 nM; IC50 (Caspase-3): > 50000 nM; IC50 [3]: > 50000 nM; inhibition (Legumain (Homo sapiens) [4]): Active; viability at 30 µM [5]: > 50%; mortality at 30 µM (MCF7 [6]): 81%; mortality at 150 µM [7]: 0%; inhibition at 2.5 µM [8]: 50%; IC50 (Cathepsin S): > 50000 nM; inhibition at 5 µM (MCF7 [9]): 50% |
| COc1ccc(S(=O)(=O)N2CCC[C@H]2C(=O)N[C@H](C#N)CC(N)=O)cc1 | > 10000 nM | – | – |
| N#C[C@H](CC(N)=O)NC(=O)[C@@H]1CCCN1S(=O)(=O)c1ccc(-c2ccccc2)cc1 | 12 nM | 47% | IC50 (Cathepsin B): > 50000 nM; IC50 (Caspase-8): > 50000 nM; IC50 (Caspase-3): > 50000 nM; IC50 [3]: > 50000 nM; mortality at 30 µM (MCF7 [6]): 45%; mortality at 150 µM [7]: 0%; IC50 (Cathepsin S): > 50000 nM |
| Cc1ccc(-c2ccc(S(=O)(=O)N3CCC[C@H]3C(=O)N[C@H](C#N)CC(N)=O)cc2)cc1 | 32 nM | 0% | – |
| N#C[C@H](CC(N)=O)NC(=O)[C@@H]1CCCN1S(=O)(=O)c1ccc(-c2ccc3c(c2)OCO3)cc1 | 49 nM | 49% | – |
| N#C[C@H](CC(N)=O)NC(=O)[C@@H]1CCCN1S(=O)(=O)c1ccc(-c2ccc(F)cc2)cc1 | 33 nM | 40% | – |
| N#C[C@H](CC(N)=O)NC(=O)[C@@H]1CCCN1S(=O)(=O)c1ccc(-c2ccc(C(F)(F)F)cc2)cc1 | 121 nM | 52% | – |
| COc1ccc(-c2ccc(S(=O)(=O)N3CCC[C@H]3C(=O)N[C@H](C#N)CC(N)=O)cc2)cc1 | 6 nM | 90% | IC50 (Cathepsin B): > 50000 nM; IC50 (Caspase-8): > 50000 nM; IC50 (Caspase-3): > 50000 nM; IC50 [3]: > 50000 nM; mortality at 30 µM (MCF7 [6]): 58%; mortality at 150 µM [7]: 0%; IC50 (Cathepsin S): > 50000 nM |
| CC(C)c1ccc(-c2ccc(S(=O)(=O)N3CCC[C@H]3C(=O)N[C@H](C#N)CC(N)=O)cc2)cc1 | 5 nM | 75% | – |
| N#Cc1ccc(-c2ccc(S(=O)(=O)N3CCC[C@H]3C(=O)N[C@H](C#N)CC(N)=O)cc2)cc1 | 33 nM | 0% | – |
| N#C[C@H](CC(N)=O)NC(=O)[C@@H]1CCCN1S(=O)(=O)c1ccc(-c2cccc(F)c2)cc1 | 47 nM | 42% | – |
| N#C[C@H](CC(N)=O)NC(=O)[C@@H]1CCCN1S(=O)(=O)c1ccc(Cl)cc1Cl | 593 nM | 0% | – |
| CCOc1ccc(-c2ccc(S(=O)(=O)N3CCC[C@H]3C(=O)N[C@H](C#N)CC(N)=O)cc2)cc1 | 73 nM | 90% | – |
| CCc1ccc(-c2ccc(S(=O)(=O)N3CCC[C@H]3C(=O)N[C@H](C#N)CC(N)=O)cc2)cc1 | 71 nM | 42% | – |
| N#C[C@H](CC(N)=O)NC(=O)[C@@H]1CCCN1S(=O)(=O)c1ccc(C(F)(F)F)cc1 | 332 nM | 0% | – |
| N#C[C@H](CC(N)=O)NC(=O)[C@@H]1CCCN1S(=O)(=O)c1ccc(-c2ccccc2Cl)cc1 | 35 nM | 29% | – |
| N#C[C@H](CC(N)=O)NC(=O)[C@@H]1CCCN1S(=O)(=O)c1ccc(Cl)cc1 | 73 nM | 0% | – |
| N#C[C@H](CC(N)=O)NC(=O)[C@@H]1CCCN1S(=O)(=O)c1ccc(-c2ccc(Cl)cc2)cc1 | 45 nM | 64% | – |
| CC(C)Oc1ccc(-c2ccc(S(=O)(=O)N3CCC[C@H]3C(=O)N[C@H](C#N)CC(N)=O)cc2)cc1 | 969 nM | 49% | – |
